Tests used:
Rat [1] = assay: concentration in brain after dosing; conditions: 2 min; dosed: 2-Methyltetrahydrofuran; 40 mg/kg; iv; Male; Harlan Sprague Dawley
Rat [2] = assay: concentration in plasma after dosing; conditions: 1.5 h; dosed: 2-Methyltetrahydrofuran; 40 mg/kg; iv; Male; Harlan Sprague Dawley
Rat [3] = assay: concentration in brain after dosing; conditions: 4 h; dosed: 2-Methyltetrahydrofuran; 40 mg/kg; iv; Male; Harlan Sprague Dawley
Rat [4] = assay: concentration in brain after dosing; conditions: 0.2 h; dosed: 2-Methyltetrahydrofuran; 40 mg/kg; iv; Male; Harlan Sprague Dawley
Rat [5] = assay: concentration in brain after dosing; conditions: 0.75 h; dosed: 2-Methyltetrahydrofuran; 40 mg/kg; iv; Male; Harlan Sprague Dawley
Rat [6] = assay: concentration in brain after dosing; conditions: 2 min; dosed: 2-Methyltetrahydrofuran; 40 mg/kg; iv; Male; Harlan Sprague Dawley; remark: listed apart in the source
Rat [7] = assay: concentration in plasma after dosing; conditions: 2 min; dosed: 2-Methyltetrahydrofuran; 40 mg/kg; iv; Female; Harlan Sprague Dawley
Rat [8] = assay: concentration in brain after dosing; conditions: 2 h; dosed: 2-Methyltetrahydrofuran; 40 mg/kg; iv; Male; Harlan Sprague Dawley
Rat [9] = assay: concentration in plasma after dosing; conditions: dosed: 678-39-7, 40 mg/kg, iv, Female, Harlan Sprague-Dawley
Rat [10] = assay: concentration in plasma after dosing; conditions: dosed: Fluorotelomer alcohol 8+2, 12 mg/kg, oral, Male, Harlan Sprague Dawley
Rat [11] = assay: concentration in liver after dosing; conditions: 3 h; dosed: Fluorotelomer alcohol 8+2; 80 mg/kg; oral; Female; Harlan Sprague Dawley
Rat [12] = assay: concentration in brain after dosing; conditions: 12 h; dosed: Fluorotelomer alcohol 8+2; 24 mg/kg; oral; Male; Harlan Sprague Dawley
Rat [13] = assay: concentration in liver after dosing; conditions: 0.5 h; dosed: Fluorotelomer alcohol 8+2; 80 mg/kg; oral; Female; Harlan Sprague Dawley
Rat [14] = assay: concentration in brain after dosing; conditions: 1 h; dosed: Perfluorohexanoic Acid; 80 mg/kg; oral; Male; Harlan Sprague Dawley
Rat [15] = assay: concentration in plasma after dosing; conditions: dosed: Perfluorohexanoic Acid, 40 mg/kg, oral, Male, Harlan Sprague Dawley
Rat [16] = assay: concentration in plasma after dosing; conditions: dosed: Perfluorohexanoic Acid, 80 mg/kg, oral, Male, Harlan Sprague Dawley
Rat [17] = assay: concentration in plasma after dosing; conditions: 1 h; dosed: Perfluorohexanoic Acid; 80 mg/kg; oral; Male; Harlan Sprague Dawley
Rat [18] = assay: concentration in plasma after dosing; conditions: 1.5 h; dosed: Perfluorohexanoic Acid; 40 mg/kg; iv; Male; F344
Rat [19] = assay: concentration in liver after dosing; conditions: 3 h; dosed: Perfluorohexanoic Acid; 80 mg/kg; oral; Male; Harlan Sprague Dawley
Rat [20] = assay: concentration in plasma after dosing; conditions: 10 min; dosed: Gemfibrozil; 100 mg/kg; oral; Male; Sprague-Dawley
Rat [21] = assay: concentration in plasma after dosing; conditions: 6 h; dosed: Gemfibrozil; 4.29 mg/kg; oral; Male; Sprague-Dawley
Rat [22] = assay: concentration in plasma after dosing; conditions: 5 min; dosed: Gemfibrozil; 4.29 mg/kg; oral; Male; Sprague-Dawley
Rat [23] = assay: concentration in plasma after dosing; conditions: 4 h; dosed: Gemfibrozil; 50 mg/kg; oral; Male; Sprague-Dawley
human = assay: concentration in blood after dosing; conditions: dosed: trichloroethylene, 100 ppm, inhalation, duration: 4 hr, person
Method in brief: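 Concentration-versus-time or amount-versus-time points were compiled from published in vivo toxicokinetic studies and from two structured collections. The studies were found by PubMed searching, classifier screening and manual review. Points were mostly digitised from plot screenshots with WebPlotDigitizer, otherwise copied from tables, and kept in the reported units. Dose, route, subject details and medium were curated by hand from each paper, and sampling and analytical methods follow each source and were often unreported.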

Rat [24] = assay: concentration in brain after dosing; conditions: 24 h; dosed: Perfluorooctane Sulfonate; 2 mg/kg; oral; Female; Harlan Sprague Dawley
Rat [25] = assay: concentration in liver after dosing; conditions: 6 h; dosed: Perfluorooctane Sulfonate; 20 mg/kg; oral; Female; F344
Rat [26] = assay: concentration in kidney after dosing; conditions: 864 h; dosed: Perfluorooctane Sulfonate; 2 mg/kg; oral; Female; Harlan Sprague Dawley
Rat [27] = assay: concentration in liver after dosing; conditions: 24 h; dosed: Perfluorooctane Sulfonate; 20 mg/kg; oral; Male; Harlan Sprague Dawley
Rat [28] = assay: concentration in brain after dosing; conditions: 24 h; dosed: Perfluorooctane Sulfonate; 2 mg/kg; oral; Female; Harlan Sprague Dawley; remark: listed apart in the source
Rat [29] = assay: concentration in kidney after dosing; conditions: 3360 h; dosed: Perfluorooctane Sulfonate; 20 mg/kg; oral; Male; Harlan Sprague Dawley
Rat [30] = assay: concentration in liver after dosing; conditions: 24 h; dosed: Perfluorooctane Sulfonate; 2 mg/kg; oral; Female; Harlan Sprague Dawley
Rat [31] = assay: concentration in liver after dosing; conditions: 6 h; dosed: Perfluorooctane Sulfonate; 20 mg/kg; oral; Male; Harlan Sprague Dawley
Rat [32] = assay: concentration in liver after dosing; conditions: 864 h; dosed: Perfluorooctane Sulfonate; 20 mg/kg; oral; Female; F344
Rat [33] = assay: concentration in liver after dosing; conditions: 864 h; dosed: Perfluorooctane Sulfonate; 2 mg/kg; oral; Female; Harlan Sprague Dawley
Rat [34] = assay: concentration in liver after dosing; conditions: 6 h; dosed: Perfluorooctane Sulfonate; 2 mg/kg; oral; Female; Harlan Sprague Dawley
Rat [35] = assay: concentration in liver after dosing; conditions: 1848 h; dosed: Perfluorooctane Sulfonate; 2 mg/kg; oral; Female; Harlan Sprague Dawley
Rat [36] = assay: concentration in liver after dosing; conditions: 864 h; dosed: Perfluorooctane Sulfonate; 2 mg/kg; oral; Female; Harlan Sprague Dawley; remark: listed apart in the source

CC1CCCO1 (stereo unspecified) [2-Methyltetrahydrofuran]
Conditions | concentration in brain [ng/mL] | concentration in plasma [ng/mL]
Rat [1] | 34000 | –
Rat [2] | – | 11400
Rat [3] | 1660 | –
Rat [4] | 25500 | –
Rat [5] | 14400 | –
Rat [6] | 39000 | –
Rat [7] | – | 55300
Rat [8] | 7820 | –

O=C(O)CCC(F)(F)C(F)(F)C(F)(F)C(F)(F)C(F)(F)C(F)(F)C(F)(F)F [Fluorotelomer acid 7+3]
concentration in plasma [ng/mL]
Conditions | Rat [9] | Rat [10]
0.75 h | 929 | 313
12 h | 368 | 197

Conditions | concentration in brain [ng/g] | concentration in liver [ng/g]
Rat [11] | – | 11400
Rat [12] | 129 | –
Rat [13] | – | 934

O=C(O)C(F)(F)C(F)(F)C(F)(F)C(F)(F)C(F)(F)F [Perfluorohexanoic Acid]
Conditions | concentration in brain [ng/g] | concentration in liver [ng/g] | concentration in plasma [ng/mL]
Rat [14] | 2830 | – | –
Rat [17] | – | – | 152000
Rat [18] | – | – | 8490
Rat [19] | – | 37400 | –

concentration in plasma [ng/mL]
Conditions | 0.25 h | 0.75 h | 12 h | 24 h
Rat [15] | – | 46400 | 6500 | –
Rat [16] | 91200 | – | – | 239

Cc1ccc(C)c(OCCCC(C)(C)C(=O)O)c1 [Gemfibrozil]
Conditions | concentration in plasma [ng/mL]
Rat [20] | 130000
Rat [21] | 640
Rat [22] | 893
Rat [23] | 2860

ClC=C(Cl)Cl [trichloroethylene]
human
Conditions | concentration in blood [nM]
0 h | 13000
0.17 h | 4900
0.5 h | 3280
1 h | 2200
1.5 h | 1680
2 h | 1340
3 h | 1070
4 h | 865
6 h | 583
8 h | 392
10 h | 259

O=S(=O)([O-])C(F)(F)C(F)(F)C(F)(F)C(F)(F)C(F)(F)C(F)(F)C(F)(F)C(F)(F)F [Perfluorooctane Sulfonate]
Conditions | concentration in brain [ng/g] | concentration in kidney [ng/g] | concentration in liver [ng/g]
Rat [24] | 800 | – | –
Rat [25] | – | – | 139000
Rat [26] | – | 3490 | –
Rat [27] | – | – | 164000
Rat [28] | 553 | – | –
Rat [29] | – | 1110 | –
Rat [30] | – | – | 23800
Rat [31] | – | – | 164000
Rat [32] | – | – | 77100
Rat [33] | – | – | 11100
Rat [34] | – | – | 24500
Rat [35] | – | – | 5680
Rat [36] | – | – | 8950

Source: EPA's CvTdb concentration-time database
